pKi: −log10 of the molar value.
Columns and labels:
[1] = biological target: Adrenergic receptor alpha-2 (Rattus norvegicus) (UniProt P22086+P19328+P22909); assay: Stereo selectivity ratio for alpha-2(-)/(+) activities
[2] = biological target: T1, Phenylethanolamine N-methyltransferase (Bos taurus) (UniProt P10938); assay: Stereo selectivity ratio for PNMT(-)/(+ ) activities
T1 sequence (whole entry): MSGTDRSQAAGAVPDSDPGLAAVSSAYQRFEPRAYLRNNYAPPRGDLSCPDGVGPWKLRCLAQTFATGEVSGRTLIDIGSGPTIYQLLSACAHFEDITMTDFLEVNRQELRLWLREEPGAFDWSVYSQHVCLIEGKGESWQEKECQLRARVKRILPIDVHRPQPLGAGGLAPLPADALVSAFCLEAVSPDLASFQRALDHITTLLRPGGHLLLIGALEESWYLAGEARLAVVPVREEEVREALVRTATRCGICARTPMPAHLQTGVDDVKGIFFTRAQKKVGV

[3] = Relative affinity for PNMT and alpha2 adrenergic receptors
[4] = biological target: T2, Phenylethanolamine N-methyltransferase (Bos taurus, UniProt P10938); assay: Inhibition of bovine adrenal Phenylethanolamine N-Methyltransferase
T2 sequence (P10938 whole entry): T1 sequence (whole entry)

[5] = biological target: T3, Adrenergic receptor alpha-2 (Rattus norvegicus, UniProt P22086+P19328+P22909); assay: Displacement of [3H]clonidine from Alpha-2 adrenergic receptor of rat cortical membranes; assay type: cell membranes, Membrane
T3 sequence (P22086 whole entry): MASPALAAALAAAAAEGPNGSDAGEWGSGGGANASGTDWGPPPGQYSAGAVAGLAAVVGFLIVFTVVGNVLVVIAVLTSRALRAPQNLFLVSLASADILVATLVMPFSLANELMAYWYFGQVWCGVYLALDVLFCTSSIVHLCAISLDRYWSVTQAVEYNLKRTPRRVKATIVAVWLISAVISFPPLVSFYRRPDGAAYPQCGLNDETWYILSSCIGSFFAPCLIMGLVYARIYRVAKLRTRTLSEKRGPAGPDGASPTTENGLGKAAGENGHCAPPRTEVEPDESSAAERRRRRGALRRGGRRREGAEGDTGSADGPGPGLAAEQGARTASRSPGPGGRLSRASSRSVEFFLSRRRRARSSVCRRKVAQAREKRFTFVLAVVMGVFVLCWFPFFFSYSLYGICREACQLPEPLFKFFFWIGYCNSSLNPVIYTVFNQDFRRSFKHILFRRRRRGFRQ
T3 sequence (P19328 whole entry): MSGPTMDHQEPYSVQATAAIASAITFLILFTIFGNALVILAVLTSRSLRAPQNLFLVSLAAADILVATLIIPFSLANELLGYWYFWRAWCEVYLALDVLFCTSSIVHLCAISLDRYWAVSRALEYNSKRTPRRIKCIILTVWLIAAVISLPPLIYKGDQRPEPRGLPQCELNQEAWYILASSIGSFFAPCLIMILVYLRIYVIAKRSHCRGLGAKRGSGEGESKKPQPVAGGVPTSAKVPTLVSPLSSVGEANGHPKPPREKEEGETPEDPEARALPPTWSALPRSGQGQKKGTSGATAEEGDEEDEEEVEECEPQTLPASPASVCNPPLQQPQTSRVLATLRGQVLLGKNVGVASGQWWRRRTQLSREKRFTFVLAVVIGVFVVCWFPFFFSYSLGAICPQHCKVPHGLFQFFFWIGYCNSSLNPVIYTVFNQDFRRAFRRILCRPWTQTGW
T3 sequence (P22909 whole entry): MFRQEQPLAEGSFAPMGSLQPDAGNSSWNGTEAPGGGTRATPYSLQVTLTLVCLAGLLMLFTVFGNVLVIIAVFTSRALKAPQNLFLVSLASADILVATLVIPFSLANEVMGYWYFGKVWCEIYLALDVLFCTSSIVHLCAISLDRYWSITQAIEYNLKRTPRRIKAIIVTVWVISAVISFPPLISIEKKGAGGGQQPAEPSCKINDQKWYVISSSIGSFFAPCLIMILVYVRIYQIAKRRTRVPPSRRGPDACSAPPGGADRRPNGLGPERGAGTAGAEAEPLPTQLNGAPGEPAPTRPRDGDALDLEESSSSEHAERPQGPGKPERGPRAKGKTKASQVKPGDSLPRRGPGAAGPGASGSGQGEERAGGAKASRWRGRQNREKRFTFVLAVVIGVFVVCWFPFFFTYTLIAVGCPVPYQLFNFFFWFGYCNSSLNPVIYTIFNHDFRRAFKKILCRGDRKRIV
Summary of the method: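 Male Sprague-Dawley rat cortex homogenized in ice-cold 50 mM Tris/HCl (pH 7.7 at 25 °C), washed by three 50000g spins, resuspended at 200 volumes. [3H]clonidine 4.0 nM final; 25 °C, 30 min; terminated by vacuum filtration on GF/B filters and scintillation counting. Nonspecific binding with 2 μM phentolamine.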

[6] = biological target: T3, Adrenergic receptor alpha-2; assay: In vitro binding affinity towards cortical membranes of male Sprague-Dawley rats alpha-2 adrenergic receptor by replacing [3H]clonidine
Summary of the method: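 Rat cortex (male Sprague-Dawley) homogenised in ice-cold 50 mM Tris/HCl pH 7.7, washed by three 50000g spins. Tissue incubated with 4.0 nM [3H]clonidine (final) and drug at five concentrations over a 16-fold range, 25 °C for 30 min. Bound ligand collected by vacuum filtration on GF/B filters and counted. Nonspecific binding set with 2 μM phentolamine. Quadruplicate. IC50 from log-probit analysis; Ki = IC50/(1+[clonidine]/KD).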

[7] = biological target: T2, Phenylethanolamine N-methyltransferase; assay: In vitro inhibitory activity against bovine adrenal phenylethanolamine N-methyl transferase
[8] = biological target: T2, Phenylethanolamine N-methyltransferase; assay: In vitro inhibitory activity against bovine adrenal Phenylethanolamine N-Methyltransferase (for +- stereoisomer)

Structure (SMILES)	Selectivity [3]	pKi [4]	also measured
COCC1Cc2ccccc2CN1 (centres undefined)	0.3	5.04	
C[C@@H]1Cc2ccc([N+](=O)[O-])cc2CN1	41	5.89	Ratio [1]: 2.8; Ratio [2]: 5.2
COC(=O)C1Cc2ccccc2CN1 (centres undefined)			Ki [5]: 11 µM
O=[N+]([O-])c1ccc2c(c1)CN[C@@H](CO)C2		6.62	
CC1Cc2ccc([N+](=O)[O-])cc2CN1 (centres undefined)	63	6.31	Ki [5]: 31 µM
O=[N+]([O-])c1ccc2c(c1)CN[C@H](CO)C2		6.05	
NS(=O)(=O)c1ccc2c(c1)CNC(CO)C2 (centres undefined)	4100	6.47	
CCC1Cc2ccccc2CN1 (centres undefined)			Ki [6]: 0.66 µM
NC(=O)C1Cc2ccccc2CN1 (centres undefined)			Ki [5]: 250 µM
CS(=O)(=O)c1ccc2c(c1)CNC(CO)C2 (centres undefined)	1000	6.19	
C[C@H]1Cc2ccc([N+](=O)[O-])cc2CN1		6.60	
O=C(O)C1Cc2ccccc2CN1 (centres undefined)			pKi [7]: < 2.70
O=[N+]([O-])c1ccc2c(c1)CNC(CO)C2 (centres undefined)		6.54	

Second part, led by results:

Selectivity [3]	pKi [4]	Structure (SMILES)	also measured
7.9	6.25	OC[C@H]1Cc2ccccc2CN1	Ratio [1]: 3.9; Ratio [2]: 27
1.1	4.82	OC[C@@H]1Cc2ccccc2CN1	
6		OCC1Cc2ccccc2CN1 (centres undefined)	pKi [8]: 5.96

— ChEMBL document CHEMBL1132229, “3,7-Disubstituted-1,2,3,4-tetrahydroisoquinolines display remarkable potency and selectivity as inhibitors of phenylethanolamine N-methyltransferase versus the alpha2-adrenoceptor” (J Med Chem, 1999)
